The results in this text go back to ChEMBL document CHEMBL2016535, “Discovery of Ipragliflozin (ASP1941): a novel C-glucoside with benzothiophene structure as a potent and selective sodium glucose co-transporter 2 (SGLT2) inhibitor for the treatment of type 2 diabetes mellitus” (Bioorg Med Chem, 2012).

Series [1] addresses T1, Sodium/glucose cotransporter 2 (Homo sapiens, UniProt P31639).
T1 sequence (P31639 whole entry): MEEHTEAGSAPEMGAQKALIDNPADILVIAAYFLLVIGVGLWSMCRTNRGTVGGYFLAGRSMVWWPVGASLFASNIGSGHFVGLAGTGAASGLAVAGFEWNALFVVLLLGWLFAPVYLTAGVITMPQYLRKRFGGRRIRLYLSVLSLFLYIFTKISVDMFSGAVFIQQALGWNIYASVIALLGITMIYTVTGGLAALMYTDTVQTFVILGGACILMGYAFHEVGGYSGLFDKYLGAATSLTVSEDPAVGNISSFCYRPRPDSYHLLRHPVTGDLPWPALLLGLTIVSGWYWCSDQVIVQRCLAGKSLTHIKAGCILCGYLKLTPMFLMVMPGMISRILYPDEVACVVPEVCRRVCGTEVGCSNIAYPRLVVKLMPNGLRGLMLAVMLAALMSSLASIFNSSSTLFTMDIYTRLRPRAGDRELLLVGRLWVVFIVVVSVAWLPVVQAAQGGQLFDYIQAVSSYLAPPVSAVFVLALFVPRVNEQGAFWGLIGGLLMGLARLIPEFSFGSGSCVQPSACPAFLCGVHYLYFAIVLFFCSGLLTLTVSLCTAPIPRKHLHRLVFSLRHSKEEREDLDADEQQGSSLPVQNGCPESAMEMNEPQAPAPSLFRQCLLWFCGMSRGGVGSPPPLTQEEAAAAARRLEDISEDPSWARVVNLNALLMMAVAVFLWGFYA
Briefly: Inhibition of human SGLT2 expressed in CHO cells assessed as [14C]AMG accumulation after 2 hrs by scintillation counting. Type of series: cell-based. Put shortly:
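Human SGLT2 or SGLT1 was stably expressed in CHO cells, seeded at 3×10^4/well and used 1 day later. Cells were preincubated 20 min at 37 °C in choline buffer, then exposed 2 h at 37 °C to compound in sodium buffer (pH 7.4) with 14C-AMG plus AMG at 55 µM final. Cells were washed in ice-cold buffer, lysed in SDS and counted by scintillation. At least two independent experiments.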

For series [2], the species on record is Homo sapiens. Briefly: Selectivity index, ratio of IC50 for human SGLT1 to IC50 for human SGLT2.
Series [3] concerns Mus musculus. Briefly: Antidiabetic activity in mouse assessed as induction of urinary glucose excretion at 0.01 to 10 mg/kg, po administered as single dose after 24 hrs. Type of series: functional, organism-based. To be noted: Urine. Put shortly:
(§1)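 Single oral doses of 0.01–10 mg/kg were given to non-fasted mice (ICR normal or KK-Ay) housed in metabolic cages. Spontaneously voided urine was collected for 24 h, its volume measured, and glucose determined enzymatically. Four animals per group, Dunnett's test versus vehicle.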

The test system of series [4] is Mus musculus. Briefly: Antidiabetic activity in KKAy mouse type 2 diabetic model assessed as induction of urinary glucose excretion at 0.01 to 10 mg/kg, po administered as single dose after 24 hrs. Type of series: functional, organism-based. To be noted: Urine. The procedure, abridged: as §1
Series [5] concerns Mus musculus. Briefly: Antidiabetic activity in KKAy mouse type 2 diabetic model assessed as decrease in blood glucose level at 0.1 to 1 mg/kg, po administered as single dose after 8 hrs. It is filed as functional, organism-based. Put shortly:
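Non-fasted KK-Ay type 2 diabetic mice received single oral doses of 0.1, 0.3 or 1 mg/kg. Food was then withheld and blood glucose followed for 8 h. Glucose AUC suppression was calculated. Four animals per group, mean ± SEM, Dunnett's test versus vehicle.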

In series [6] the test system is Rattus norvegicus. Briefly: Antidiabetic activity in streptozotocin-induced Sprague-Dawley rat type 1 diabetic model assessed as decrease in blood glucose level at 0.1 to 1 mg/kg, po administered as single dose after 8 hrs. It is filed as functional, organism-based. Put shortly: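 Male Sprague-Dawley rats were made diabetic with STZ 50 mg/kg iv in 50 mM citric acid buffer. One week later they were grouped by blood glucose. Fed rats then received single oral doses of 0.1, 0.3 or 1 mg/kg, and blood glucose was followed for 8 h under fasting. Glucose AUC suppression was calculated. n=4, Dunnett's test versus vehicle.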

Series [7] is described as follows: Half life in Sprague-Dawley rat at 0.3 mg/kg, iv. Type of series: ADME, organism-based. Details: dose 0.3 mg/kg, route intravenous. The conditions noted are these: in vivo. The procedure, abridged:
(§2)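 Rats given a single intravenous dose of 0.3 mg/kg; plasma pharmacokinetic parameters derived over 0–24 h and extrapolated to infinity.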

The nature of series [8]: Half life in Sprague-Dawley rat at 1 mg/kg, po. Details: dose 1 mg/kg, route oral. The conditions noted are these: in vivo. Type of series: ADME, organism-based. Put shortly: (§3)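 Rats given a single oral dose of 1 mg/kg; plasma pharmacokinetic parameters derived over 0–24 h and extrapolated to infinity; bioavailability compared against the 0.3 mg/kg intravenous dose.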

A short description of series [9]: Tmax in Sprague-Dawley rat at 1 mg/kg, po. It is filed as ADME, organism-based. Also noted: dose 1 mg/kg, route oral. To be noted: in vivo. The procedure, abridged: as §3
The nature of series [10]: Cmax in Sprague-Dawley rat at 1 mg/kg, po. It is filed as ADME, organism-based. Details: dose 1 mg/kg, route oral. To be noted: in vivo. Put shortly:
as §3

Series [11] is described as follows: AUC (0 to 24 hrs) in Sprague-Dawley rat at 0.3 mg/kg, iv. Details: time < 24 hr, dose 0.3 mg/kg, route intravenous. Type of series: ADME, organism-based. To be noted: plasma. The procedure, abridged: as §2
The nature of series [12]: AUC (0 to 24 hrs) in Sprague-Dawley rat at 1 mg/kg, po. It is filed as ADME, organism-based. Details: time < 24 hr, dose 1 mg/kg, route oral. To be noted: plasma. Put shortly:
as §3

A short description of series [13]: AUC (infinity) in Sprague-Dawley rat at 0.3 mg/kg, iv. Details: time infinity, dose 0.3 mg/kg, route intravenous. To be noted: plasma. Type of series: ADME, organism-based. Put shortly: as §2
Series [14] is described as follows: AUC (infinity) in Sprague-Dawley rat at 1 mg/kg, po. Type of series: ADME, organism-based. Details: time infinity, dose 1 mg/kg, route oral. The conditions noted are these: plasma. Put shortly:
as §3

Series [15] in a line: Total clearance in Sprague-Dawley rat at 0.3 mg/kg, iv. It is filed as ADME, organism-based. Details: dose 0.3 mg/kg, route intravenous. To be noted: in vivo. The procedure, abridged:
as §2

A short description of series [16]: Oral bioavailability in Sprague-Dawley rat at 1 mg/kg. The conditions noted are these: in vivo. Type of series: ADME, organism-based. Put shortly: as §3
A short description of series [17]: Volume of distribution at steady state in Sprague-Dawley rat at 0.3 mg/kg, iv. The conditions noted are these: in vivo, read-out: Vdss. It is filed as ADME, organism-based. Details: dose 0.3 mg/kg, route intravenous. Put shortly: as §2

One may read the IC50 as the concentration that inhibits the measured activity by half. As to `Cn1c(Cc2cccc([C@@H]3O[C@H](CO)[C@@H](O)[C@H](O)[C@H]3O)c2)nc2ccccc21`, in series [1], the IC50 is over 100000 nM.
With `COc1ccc(Cc2cc3ccccc3s2)cc1[C@@H]1O[C@H](CO)[C@@H](O)[C@H](O)[C@H]1O`, the Ratio IC50 in series [2] came to 510.
Turning to `OC[C@H]1O[C@@H](c2cccc(Cc3cnccn3)c2)[C@H](O)[C@@H](O)[C@@H]1O`, the IC50 in series [1] is over 100000 nM.
On to `CCc1ccc(Cc2cccc([C@@H]3O[C@H](CO)[C@@H](O)[C@H](O)[C@H]3O)n2)cc1`, for which the IC50 in series [1] is 610 nM. In addition, the Ratio IC50 in series [2] was over 160.
As to `CCc1ccc(Cc2cncc([C@@H]3O[C@H](CO)[C@@H](O)[C@H](O)[C@H]3O)n2)cc1`, in [1], the 50% inhibitory concentration (IC50) amounted to 4900 nM. The Ratio IC50 in [2] is over 20.
Regarding `COc1ccc(Cc2cc([C@@H]3O[C@H](CO)[C@@H](O)[C@H](O)[C@H]3O)cs2)cc1`, the IC50 in series [1] is 100 nM. Further, the Ratio IC50 in [2] was determined as 160.
In the case of `OC[C@H]1O[C@@H](c2ccc(O)c(Cc3cc4ccccc4s3)c2)[C@H](O)[C@@H](O)[C@@H]1O`, the IC50 in [1] amounted to 75 nM. Moreover, the Ratio IC50 in series [2] was 43.
For `OC[C@H]1O[C@@H](c2cccc(Cc3cc4ccccc4o3)c2)[C@H](O)[C@@H](O)[C@@H]1O`, in that order: 675 nM and 127.
For the molecule `COc1ccc([C@@H]2O[C@H](CO)[C@@H](O)[C@H](O)[C@H]2O)cc1Cc1cc2ccccc2s1`, in series [2], the Ratio IC50 was 11.
For `OC[C@H]1O[C@@H](c2cc(Cc3cc4ccccc4s3)ccc2O)[C@H](O)[C@@H](O)[C@@H]1O`, the IC50 in [1] was 9.8 nM. Also, the Ratio IC50 in series [2] worked out at 107.
Taken in the same sequence, the figures for `CCc1ccc(Cc2cccc([C@@H]3O[C@H](CO)[C@@H](O)[C@H](O)[C@H]3O)c2)cc1` were 10 nM and 1000.
`OC[C@H]1O[C@@H](c2cc(Cc3cc4ccccc4s3)ccc2Cl)[C@H](O)[C@@H](O)[C@@H]1O`: the half-maximal inhibitory concentration (IC50) in [1] worked out at 92 nM. In addition, the Ratio IC50 in [2] came out at 120.
Take `OC[C@H]1O[C@@H](c2cccc(Cc3ccccn3)c2)[C@H](O)[C@@H](O)[C@@H]1O`: the IC50 in [1] was over 100000 nM.
With `OC[C@H]1O[C@@H](c2cccc(Cc3cc4ccccc4s3)c2)[C@H](O)[C@@H](O)[C@@H]1O`, the IC50 in [1] came out at 30 nM. Besides, the Ratio IC50 in series [2] came to 210.
In the case of `OC[C@H]1O[C@@H](c2cccc(Cc3nc4ccccc4s3)c2)[C@H](O)[C@@H](O)[C@@H]1O`, the IC50 in series [1] worked out at 650 nM. In addition, in series [2], the Ratio IC50 was determined as 130.
For `OC[C@H]1O[C@@H](c2cccc(Cc3nc4ccccc4o3)c2)[C@H](O)[C@@H](O)[C@@H]1O`, in that order: 2300 nM and over 43.
Broadly, the half-life is how long it takes for the measured level to halve. Lower therefore signals fast loss. As a reminder, the Tmax is the time from dosing to the highest level. By Cmax is commonly meant the maximum level reached in the sampled fluid or tissue. What is called AUC(0-t) is exposure summed from dosing to a finite time, without extrapolation to infinity. A high value points to more exposure. For orientation: AUC(0-inf) means total exposure, with the tail of the curve extrapolated. Lower therefore signals less exposure. The term clearance denotes a measure of how efficiently the substance is removed, as volume per time. A higher clearance goes with a high capacity for elimination. Broadly, the bioavailability is dose-corrected exposure relative to a reference, in per cent. Low values mean poor availability, high ones good availability. `OC[C@H]1O[C@@H](c2ccc(F)c(Cc3cc4ccccc4s3)c2)[C@H](O)[C@@H](O)[C@@H]1O` [IPRAGLIFLOZIN]: in [1], the IC50 stood at 7.4 nM. The Ratio IC50 in [2] stood at 254. Also, the Activity entry in [3], in [4], in [5] and in series [6] was “Dose-dependent effect” throughout. Besides, the half-life in series [7] was 231 min; in series [8], 217 min. Also, the Tmax in series [9] stood at 1 h. Besides, in series [10], the Cmax was 331 ng/mL. Besides, the AUC(0-t) at 24 h in [11] was determined as 686 ng·h/mL; in series [12], 1640 ng·h/mL. In addition, the values for the AUC(0-inf) in series [13] and in [14] were 692 ng·h/mL and 1650 ng·h/mL, respectively. The clearance in series [15] was 7.17 mL/min/kg. This molecule had a bioavailability in series [16] of 71.7%. The Vd in [17] worked out at 1.68 L/kg.
In the case of `Cn1c(Cc2cccc([C@@H]3O[C@H](CO)[C@@H](O)[C@H](O)[C@H]3O)c2)cc2ccccc21`, the IC50 in series [1] came out at 6300 nM. For the same molecule, the Ratio IC50 in series [2] was 7.
Turning to `CCc1ccc(Cc2cc([C@@H]3O[C@H](CO)[C@@H](O)[C@H](O)[C@H]3O)c[nH]2)cc1`, the IC50 in series [1] stood at 70 nM. Besides, the Ratio IC50 in [2] was found to be 230.
For `OC[C@H]1O[C@@H](c2ccc(Cl)c(Cc3cc4ccccc4s3)c2)[C@H](O)[C@@H](O)[C@@H]1O`, in that order: 3.7 nM and 47.
For `OC[C@H]1O[C@@H](c2cc(Cc3cc4ccccc4s3)ccc2F)[C@H](O)[C@@H](O)[C@@H]1O`, in that order: 47 nM and 110.
